Most compounds without a hit are left out; they make up all but 1.3% or so of the library.
Tn6 DDE FP = inhibitors of Tn6 peptide binding to fibrin DD(E), primary screen, biochemical, fluorescence polarization, human fibrin, Tn6 probe; Fibrinogen beta chain (Homo sapiens), P02675; Fibrin DD(E) TRITC-Tn6 fluorescence polarization displacement; 0.21% of 370,000 active; AID 720509, 2013; inhibition, % at 8.3 µM;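 active = inhibition above a per-campaign cutoff: mean of compounds within control limits plus 3 SD, cut at about 15% in these data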
Target sequence (P02675 whole entry, looked up): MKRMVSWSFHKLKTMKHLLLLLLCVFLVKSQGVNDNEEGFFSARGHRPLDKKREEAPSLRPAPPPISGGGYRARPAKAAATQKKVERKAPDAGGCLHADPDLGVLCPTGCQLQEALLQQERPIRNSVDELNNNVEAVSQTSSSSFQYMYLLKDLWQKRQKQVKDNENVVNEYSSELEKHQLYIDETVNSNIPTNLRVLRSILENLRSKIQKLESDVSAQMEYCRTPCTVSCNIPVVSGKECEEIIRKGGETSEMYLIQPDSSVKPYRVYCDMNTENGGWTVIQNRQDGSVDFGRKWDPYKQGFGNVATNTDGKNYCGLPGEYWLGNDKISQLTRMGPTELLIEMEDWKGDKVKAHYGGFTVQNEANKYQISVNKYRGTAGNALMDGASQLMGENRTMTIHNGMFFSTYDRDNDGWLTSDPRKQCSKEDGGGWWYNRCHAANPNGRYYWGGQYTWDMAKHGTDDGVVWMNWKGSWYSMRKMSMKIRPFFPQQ
NRP1-CendR mod = modulators of CendR peptide binding to NRP-1, primary screen, biochemical, fluorescence polarization, uHTS | inhibition, % at 25 µM | 0.85% of 360,000 active | FAM-RPARPAR peptide binding to NRP-1;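 active = inhibition or corrected inhibition above about 18%, plus a signal ratio from 0.5 to 1.5, limit read from the data, passing the limit was not always enough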
DDE Tn7 FP inh = inhibitors of Tn7 peptide binding to fibrin DD(E), primary screen, biochemical, fluorescence polarization, human fibrin, Tn7 probe; Fibrinogen beta chain (Homo sapiens), P02675; FP displacement of FITC-Tn7 peptide from fibrin DD(E); 0% = median of compound wells per plate; inhibition, % at 8.3 µM; 0.13% of 370,000 active;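 active = inhibition above the mean of compounds falling within the control limits plus 3 SD of them, cut at about 14% in these data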
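system = human fibrin DD(E) protein | quantity = DD(E) 2 µM final | medium = Tris/NaCl/CaCl2 buffer, pH 7.8 | also added = labelled Tn7 tracer, 0.1 µM | compound dosing = single point at 8.3 µM | timing = compound with protein 10 min, then 3 h after probe, room temperature | signal = FP measurement | benchmarks = Aha-Tn7 high control | repeats = one replicate per compound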
aDG glyco act = activators of alpha-DG glycosylation, primary screen, uHTS, Pro5-aDG cells, AlphaScreen | alpha-DG glycosylation AlphaScreen (IIH6); 0% Pro5, 100% B10-LARGE cell signal | activation, % at 10 µM | 0.22% of 360,000 active | AID 624168, 2012;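 active = activation of at least 8% versus controls, or a plate z-score of at least 8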;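 note: Pro5 are CHO cells carrying HIG-tagged alpha-DG that lacks glycosylation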
aDG conf = alpha-DG glycosylation enhancers, retest, confirmation, single concentration, Pro5-aDG cells; 17% of 600 active; activation, % at 10 µM (by protocol); shares compounds with aDG glyco act; IIH6 AlphaLISA; scaled to LARGE-overexpressing B10 cells as 100%;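 active = activation of at least 7% in one or more replicates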;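 note: cells exposed to compound for two days before detection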
A number is an active result; – = inactive; · = no result shown.

SMILES	Tn6 DDE FP	NRP1-CendR mod	DDE Tn7 FP inh	aDG glyco act	aDG conf
CC/C(=N\NC(=O)C1CCCC1)c1ccc(Br)cc1	–	–	–	8.8	–
CCCCc1c(C)nn(-c2nnc3c4ccccc4n(C)c3n2)c1C	–	–	–	4.2	–
COc1ccc(C(=O)Nc2ccc(Cl)c(S(=O)(=O)Nc3ccccc3OC)c2)cc1	–	–	–	3.7	–
CCN(CC)C(=O)NCc1c(C)cc(C)cc1C	·	–	·	46.8	–
Cc1ccc(S(=O)(=O)N2CCOCC2)cc1NC(=O)COC(=O)Cc1ccc(Cl)cc1	–	–	–	–	·
COc1ccc(-c2noc(CCC(=O)NCc3cc(Br)ccc3OC)n2)cc1	–	–	–	–	·
O=C(CN1C(=O)c2ccccc2S1(=O)=O)NCCSCc1ccco1	–	–	–	79.9	–
Cn1c(C(=O)NC2CCCCC2)cc2c(=O)n(C)c3ccccc3c21	–	–	–	–	·
CCOC(=O)N1CCN(S(=O)(=O)c2ccc(C(=O)Nc3sc4c(c3C(N)=O)CCN(CC)C4)cc2)CC1	–	–	–	86.4	–
CCC1CCCCN1CCCNC(=O)c1cn(CC)c2ccc(S(=O)(=O)N3CCc4ccccc4C3)cc2c1=O (configuration not stated)	–	–	–	9.1	–
Cc1ccc(NC(=O)Cc2cccc(OC(F)F)c2)c(S(=O)(=O)N2CCOCC2)c1	–	·	–	·	·
CC(C)c1ccc(NC(=O)OC2CCC23CCC(c2ccccc2)CC3)cc1 (configuration not stated)	–	·	–	·	·
CCCCOc1ccc(C(=O)n2ccc3ccc(-c4ccc5ccn(Cc6ccccc6)c5c4)cc32)cc1	–	·	–	·	·
Cc1cc(C)c(C(N)=O)c(Nc2cccc3ccccc23)n1	–	–	–	5.7	–
Cc1nn(C)c(C(=O)NCc2ccc(Cl)cc2)c1Cl	–	–	–	4.9	–
COc1cccc(Nc2nc(C(N)c3ccccc3)cs2)n1 (configuration not stated)	–	–	–	–	·
O=C(NCCc1ccc(F)cc1)c1cc2ccccn2n1	–	·	–	·	·
CS(=O)(=O)N1CCN(c2ccccc2NC(=O)Cc2ccccc2)CC1	–	–	–	–	·
O=C(c1cc(COc2c(F)cccc2F)on1)N1CCC(c2ccncc2)CC1	–	–	–	9.2	–
O=C(CSc1nc2ccccc2s1)CSc1nc2ccccc2s1	–	–	–	6.8	–
CC1(C(=O)NS(=O)(=O)c2ccc(F)cc2F)CCN1C(=O)C1CCCCC1 (configuration not stated)	–	–	–	–	·
C[C@@H]1CN([C@@H](C)CO)C(=O)CCCn2cc(nn2)CO[C@H]1CN(C)S(=O)(=O)c1ccc(Cl)cc1	–	–	–	–	·
CCC(C)Nc1nc(-c2c[nH]c3ccccc23)cs1 (configuration not stated)	–	–	–	7.7	6.9
Nc1ccn(CC(=O)NCc2ccccn2)c(=O)n1	–	–	–	–	·
Cc1ccc(S(=O)(=O)N(C)C)cc1NC(=O)CN1C(=O)NC2(CCCCCC2)C1=O	–	–	–	–	·
SMILES	Tn6 DDE FP	NRP1-CendR mod	DDE Tn7 FP inh	aDG glyco act	aDG conf
Cc1nc(SCC(=O)N2CCOCC2)c2c(=O)n(C)c(=O)n(C)c2n1	–	–	–	–	·
COCCN1Cc2cc(C(=O)OC)c3c(c2C1=O)c1ccccc1n3S(=O)(=O)c1ccc(OC)cc1	–	·	–	·	·
Cc1nc2sccn2c(=O)c1S(=O)(=O)NCc1ccccc1Cl	–	–	–	10.1	–
CCc1nc2ccc(C(=O)NC3CCN(Cc4ccccc4)CC3)cn2c1N(C)Cc1cc2ccccc2s1	–	–	–	6.4	10.9
O=C(CNC(=O)c1ccccc1F)NCc1ccncc1	–	–	–	5.9	–
O=C(C[C@H]1CC[C@H]2[C@@H](COC[C@H](O)CN2Cc2ccccc2)O1)NCCCN1CCOCC1	–	–	–	–	·
O=S(=O)(c1ccc(Cl)cc1)N1CCN(c2ncnc3sccc23)CC1	–	–	–	4.8	–
Nc1nc(-c2c[nH]c3ccccc23)cs1	–	–	–	9.1	–
CCCCN(CCCC)CC(O)c1cc(Cl)cc2c1-c1ccc(Cl)cc1/C2=C/c1ccc(Cl)cc1 (configuration not stated)	–	·	–	·	·
CN1CC(=O)N(CC(=O)Nc2ccc(Cl)c(C(F)(F)F)c2)C1=O	–	–	–	5.9	–
C[C@H](c1ccccc1)N1C[C@H](COCc2ccccc2)Oc2cc(N3CC[C@@H](O)C3)ccc2S1(=O)=O	–	–	–	–	·
CCc1cc(C(=O)c2ccc(C)cc2)c(NC(=O)CCl)s1	–	–	–	10.1	–
CCc1c(C2CC2)ncn1Cc1cccc(-c2ccccc2)c1	–	–	–	–	·
COc1ccccc1Cc1c(-c2ccc(C#N)cc2)nc2c3ccccc3ccn12	–	–	–	8.9	–
CCCCN1CC(COCc2ccccc2)Oc2cccc(N3CCCCC3)c2S1(=O)=O (configuration not stated)	–	·	–	·	·
COc1ccc2ccccc2c1-c1c(C(=O)c2ccc(Br)cc2)[nH]c(N)c1C(=O)NC1CCCCC1	–	·	–	·	·
Cc1nnc(SCC(=O)NC2CCCc3ccccc32)n1-c1ccccc1 (configuration not stated)	–	–	–	7.0	–
CCCC(=O)c1ccc(N2CCN(C(=O)c3ccccc3Br)CC2)c(F)c1	–	–	–	5.2	–
CC(C)C[C@H]1CN(CCCC[C@H]2CNC(=O)C(=O)N2CCc2ccc(O)cc2)C(=O)C(=O)N1CCC1CCCCC1	–	–	–	–	·
Cc1cc(C)n(CCNC(=O)[C@H]2O[C@@H](n3ccc(=O)[nH]c3=O)[C@H](O)[C@@H]2O)n1	–	–	–	21.2	–
COc1cc([N+](=O)[O-])ccc1NC(=O)NCC1CCN(Cc2ccc(Cl)cc2)CC1	–	–	–	3.3	–
CCOC(=O)[C@H]1[C@H]2COc3ccc(C)cc3[C@@H]2N2C(=O)CN(Cc3ccc(Cl)cc3)C(=O)[C@@]12C	–	–	–	–	·
C=CCNC(=O)C1CCN(c2cncnc2)CC1	–	·	–	·	·
COc1ccc(C2N=C(c3ccccc3)NO2)cc1OC (configuration not stated)	–	–	–	2.8	–
CC1(c2ccccc2Cl)NC(=O)N(CC(=O)N2CCc3ccccc3C2)C1=O (configuration not stated)	–	–	–	–	·
CN(CC(=O)Nc1ccccc1C(=O)NC1CC1)Cc1ccco1	–	–	–	4.2	–
